This is a sample that favours compounds with a hit; in the whole collection about 3% have one here.
UBC13 polyUb: UBC13 polyubiquitin chain formation inhibitors, primary screen, biochemical, TR-FRET, uHTS. Ubiquitin-conjugating enzyme E2 N (Homo sapiens), P61088. inhibition, % at 20 µM. hit rate 0.47% among 330,000; in the data active means inhibition above about 45%, passing the limit was not always enough
UCH37 inh: inhibitors of human UCH37 deubiquitinase, primary screen, biochemical, Ub-AMC cleavage, fluorescence. purified proteasome/UCH37. hit rate 0.33% among 330,000. inhibition, % (test concentration not listed). AID 588478, 2011. Ubiquitin carboxyl-terminal hydrolase isozyme L5 (Homo sapiens), Q9Y5K5;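 active means mean inhibition over replicate wells above about 20%, limit read from the data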;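 further: 0% = compound-free wells with enzyme and 100% = wells lacking proteasome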
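assay system = human UCH37 enzyme supplied as purified proteasome complex | amount = proteasome at 0.15 nM in the dispensed enzyme solution | schedule = 30 min compound-proteasome preincubation then 25 min substrate reaction, room temperature | measured by = fluorescence, ex 355 nm, em 460 nm | benchmarks = no-proteasome wells (full inhibition) and compound-free wells (no inhibition)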
Apaf-1 inh: inhibitors of human Apaf-1 apoptosome, primary screen, biochemical, DEVD-Rh110 fluorescence, uHTS; Apoptotic protease-activating factor 1 (Homo sapiens), O14727; reconstituted apoptosome caspase-3 activity; inhibition, % at 20 µM; hit rate 0.71% among 330,000; AID 489030, 2010; active means inhibition of at least 40% at 20 µM;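 further: plate controls were DMSO wells for no effect and DEVD-CHO caspase inhibitor wells for full effect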
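Assay system – apoptosome proteins · Medium – Hepes buffer, pH 7.5 · Also added – cytochrome c with DEVD-Rh110 · Timing – 30 min compound preincubation, 50 min activation, room temperature · Detection – Rh110 fluorescence, excitation 480 nm, emission 540 nm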
MEKK2wt PB1 HTS: modulators of MEK5 binding to wildtype MEKK2, primary screen, biochemical, multiplex bead flow cytometry, Alexa488-MEK5. Mitogen-activated protein kinase kinase kinase 2 (Homo sapiens), Q9Y2U5. Alexa488-MEK5 binding to MEKK2 WT; actives lie on both sides. binding response (% of control), % at 10 µM. hit rate 1.1% among 290,000. AID 1531, 2009; in the data active means binding response below about 67% or above about 130%
MEKK3 PB1 HTS: modulators of MEKK3-MEK5 PB1 binding, primary screen, biochemical, wildtype MEKK3, multiplex bead flow cytometry, Alexa488-MEK5; Mitogen-activated protein kinase kinase kinase 3 (Homo sapiens), Q99759; bead-based flow cytometry, Alexa488-MEK5 binding to MEKK3; actives lie on both sides; 0 = blocked by unlabeled MEK5, 100 = vehicle; binding response (% of control), % at 10 µM; hit rate 1.4% among 290,000;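 active means binding response more than 3 SD above or below the average of its plate-row segment, actives on both sides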;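 further: Alexa488 bead fluorescence after subtracting the streptavidin-only scavenger bead signal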
MEKK2mut PB1 HTS: MEK5 binding signal on mutant MEKK2 PB1, primary screen, biochemical, multiplex bead flow cytometry, Alexa488-MEK5 | Alexa488-MEK5 binding to MEKK2 mutant | hit rate 0.35% among 290,000 | percent response, % at 10 µM; in the data active means percent response above about 24%, passing the limit was not always enough
MEKK2wt confirm: modulators of MEK5 binding to wildtype MEKK2, confirmation, biochemical, single concentration, multiplex bead flow cytometry; shares compounds with MEKK3 PB1 HTS; Alexa488-MEK5 binding to MEKK2 WT; actives lie on both sides; binding response (% of control), % at 10 µM; hit rate 2.4% among 5,900; AID 1892, 2009; in the data active means binding response below about 16% or above about 210%; inactive means in between
MEKK2mut-MEK5: mutant MEKK2 PB1-MEK5 binding signal retest – biochemical, single concentration, multiplex bead flow cytometry, confirmation. shares compounds with MEKK3 PB1 HTS. AID 1893, 2009. percent response, % at 10 µM. hit rate 2% among 5,900. Alexa488-MEK5 binding to MEKK2 mutant; in the data active means percent response mostly above about 71%, no sharp cut-off; inactive means mostly below about 38%;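 further: higher means compound restores mutant binding toward wildtype level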
MEKK3 confirm: MEKK3 wild-type PB1 binding to MEK5, inhibitors, confirmation, biochemical, bead multiplex flow cytometry, single concentration, wildtype. shares compounds with MEKK3 PB1 HTS. hit rate 1.8% among 5,900. Alexa488-MEK5 binding to MEKK3; hits give low values. binding response (% of control), % at 10 µM;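 active means binding response below 72% of control, or above a set upper limit, though filed actives all read lower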;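 further: 100% = DMSO only wells and 0% = binding blocked by excess unlabeled MEK5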
Casp3 UBC13 ctr: CASP3 inhibitor validation, counterassay for project on UBE2N polyubiquitination blockers, biochemical, one dose; inhibition, % at 20 µM; Recombinant caspase-3, Caspase-Glo 3/7 luminescence, 60 min; hit rate 4% among 1,400; shares compounds with UBC13 polyUb; AID 488856, 2010;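 active means mean inhibition across replicates above about 26%, limit read from the data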;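 further: plate controls were DMSO with caspase-3 for no effect and DMSO wells lacking enzyme for full effect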
UBC13 conf: UBC13 polyubiquitination inhibitors, single-point retest, confirmation, biochemical, TR-FRET, single concentration. AID 488859, 2010. hit rate 68% among 1,400. shares compounds with UBC13 polyUb. inhibition, % at 10 µM; in the data active means inhibition above about 45%
The depositor's hits bear a star; nt = not tested or not shown; [ ] = remark or other dose.

SMILES	UBC13 polyUb	UCH37 inh	Apaf-1 inh	MEKK2wt PB1 HTS	MEKK3 PB1 HTS	MEKK2mut PB1 HTS	MEKK2wt confirm	MEKK2mut-MEK5	MEKK3 confirm	Casp3 UBC13 ctr	UBC13 conf
CN(CC(=O)Nc1cccc2c1CCCC2)S(=O)(=O)c1ccccc1	13	3	9	88	80*[inhibitor]	-4	99	6	100	nt	nt
O=C(CCC(=O)OCc1cccc([N+](=O)[O-])c1)Nc1ccc(F)cc1	-11	2	12	104	113	-1	nt	nt	nt	nt	nt
Cc1ccc(C(=O)NCCN2C3=NC[C@@H](Cc4ccccc4)N3C[C@H]2Cc2ccc(O)cc2)cc1Br	104*	5	32	185*	107	52*	200	56	113	-3	93*
O=C(Nc1ccc(N2CCN(Cc3ccccc3Cl)CC2)cc1)c1cccnc1	-1	3	-5	90	86	-5	nt	nt	nt	nt	nt
COc1ccc(N/C=C(\[N+](=O)[O-])S(=O)(=O)c2ccccc2)cc1	-2	5	6	101	100	-2	nt	nt	nt	nt	nt
CCC(C)[C@H](N)c1cn([C@@H](Cc2cc3ccccc3[nH]2)C(=O)N2CCNCC2)nn1 (stereo not given in full)	94*	3	-11	151*	92	34	147	45	111	-5	81*
Cc1ccc(C(CCNC(C)c2cccs2)c2ccco2)cc1 (stereo not given)	25	3	7	115	99	10	nt	nt	nt	nt	nt
COc1ccc(C[C@H]2CN3C(=NC[C@@H]3Cc3ccc(O)cc3)N2CCNC(=O)c2ccc(C)c(Br)c2)cc1	74*	-1	33	247*	111	96*	196	48	109	0	56*
CC(C)C[C@H](N)c1cn([C@@H](Cc2cc3ccccc3[nH]2)C(=O)N2CCNCC2)nn1	72*	1	-12	147*	106	32	136	53	106	7	77*
O=C(Nc1ccc(Oc2cccnc2)cc1)C1CCN(Cc2cccc(Cl)c2)CC1	1	0	1	113	101	1	nt	nt	nt	nt	nt
COc1ccc(C[C@H]2CN3C(=NC[C@@H]3Cc3ccc(O)cc3)N2C[C@H](C)NC(=O)c2ccc(C)c(Br)c2)cc1	59*	2	28	157*	117	80*	4.0*[inhibitor]	-47	2.0*	-1	52*
O=c1c([N+](=O)[O-])c(N2CCCCCC2)c2ccccc2n1-c1ccccc1	-8	1	17	nt	49*[inhibitor]	nt	101	1	105	nt	nt

Assay outcomes deposited in PubChem BioAssay by several laboratories.
